One assay can be described thus: Ferrous ion. In short, it runs like this: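 FeCl2 (0.6 mM stock) added to the test compound solution; iron complex formation measured spectrophotometrically at 522 nm. Chelated Fe2+ % = (1 − As/Ac) × 100, where Ac is the control absorbance. IC50 came from a plot of % against concentration. Triplicate, mean ± SD.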
Assay [1] is described as follows: Fe3+-TPTZ reducing ability. As to conditions: for Fe^3+-TPTZ reducing (absorbance): 20 μg/mL, absorbance at 593 nm.
A short description of assay [2]: DMPD radical cation scavenging. In short, it runs like this: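 DMPD solution (0.1 M stock) added to 0.1 M acetate buffer, pH 5.3, containing the test compound (10−30 μg/mL). FeCl3 (50 mM stock) was then added and absorbance measured at 505 nm. Scavenging % = (1 − As/Ac) × 100. IC50 was read from a plot of % against concentration. Triplicate, mean ± SD.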
A further assay can be described thus: DPPH radical scavenging. A digest of the protocol:
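Ethanolic DPPH (0.1 mM stock) added to the test compound in ethanol (10−30 μg/mL). Incubated 30 min in the dark, absorbance read at 517 nm. Scavenging % = (1 − As/Ac) × 100. IC50 was obtained by plotting % against concentration. Triplicate analyses, mean ± SD.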

A short description of a further assay: Fe3+ reducing ability. The conditions noted are these: for Fe^3+ reducing (absorbance): 20 μg/mL, absorbance at 700 nm.
The nature of assay [3]: ABTS radical cation scavenging. A digest of the protocol: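 Radical cation generated from 2.0 mM ABTS in deionized water with 2.3 mM K2S2O8, then diluted with pH 7.4 buffer to absorbance 0.750 ± 0.025. Test compound (10−30 μg/mL) mixed with the radical solution; residual absorbance read at 734 nm. Scavenging % = (1 − As/Ac) × 100. IC50 was taken from a plot of % against concentration. Triplicate runs, mean ± SD.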

The next assay is described as follows: Cu2+ reducing ability. The conditions noted are these: for Cu^2+ reducing (absorbance): 20 μg/mL, absorbance at 450 nm; for Cu^2+ ions reducing ability (absorbance): running text: at 30 μg/mL concentration, 450 nm. A digest of the protocol:
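CUPRAC assay: CuCl2 (10 mM stock), neocuproine (7.5 mM stock) and 1.0 M acetate buffer were added to the test compound (10−30 μg/mL). The mixture was made up with deionized water, tubes were closed and left at room temperature, and absorbance was read at 450 nm. Higher absorbance means greater reducing ability. Triplicate runs, mean ± SD.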

Assay [4] is described as follows: Superoxide anion radical scavenging. A digest of the protocol:
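Superoxide generated in a methionine–riboflavin system under illumination and detected by NBT reduction at 560 nm. Scavenging % = (1 − As/Ac) × 100 against a compound-free control. IC50 was estimated from a plot of % against test compound concentration. Triplicate, mean ± SD.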

The target of assay [5] is acetylcholinesterase (AChE) (Electrophorus electricus, UniProt O42275). The assay can be described thus: AChE inhibition. Format: biochemical, Electric eel.
acetylcholinesterase (AChE), sequence (O42275 24-633): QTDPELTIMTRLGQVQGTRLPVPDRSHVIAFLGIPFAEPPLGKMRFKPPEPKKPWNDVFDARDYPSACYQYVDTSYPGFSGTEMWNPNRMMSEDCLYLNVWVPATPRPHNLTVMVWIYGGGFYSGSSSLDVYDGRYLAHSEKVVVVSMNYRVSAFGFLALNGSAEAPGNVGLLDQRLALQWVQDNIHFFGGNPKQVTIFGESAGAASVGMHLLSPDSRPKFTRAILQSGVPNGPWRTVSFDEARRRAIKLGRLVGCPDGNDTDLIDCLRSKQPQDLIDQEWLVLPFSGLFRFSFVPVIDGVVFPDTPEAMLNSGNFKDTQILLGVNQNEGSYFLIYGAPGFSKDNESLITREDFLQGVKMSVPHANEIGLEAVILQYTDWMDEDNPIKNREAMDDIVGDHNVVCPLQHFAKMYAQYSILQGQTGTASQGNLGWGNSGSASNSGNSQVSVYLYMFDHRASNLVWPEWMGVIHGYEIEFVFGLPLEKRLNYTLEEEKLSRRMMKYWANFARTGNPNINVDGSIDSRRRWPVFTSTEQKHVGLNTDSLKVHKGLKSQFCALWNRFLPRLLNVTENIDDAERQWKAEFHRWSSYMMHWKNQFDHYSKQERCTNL
The target of assay [6] is butyrylcholinesterase (BChE) (Equus caballus, UniProt P81908). In words: biochemical. The arrangement: species or system equine.
butyrylcholinesterase (BChE), sequence (P81908 whole entry): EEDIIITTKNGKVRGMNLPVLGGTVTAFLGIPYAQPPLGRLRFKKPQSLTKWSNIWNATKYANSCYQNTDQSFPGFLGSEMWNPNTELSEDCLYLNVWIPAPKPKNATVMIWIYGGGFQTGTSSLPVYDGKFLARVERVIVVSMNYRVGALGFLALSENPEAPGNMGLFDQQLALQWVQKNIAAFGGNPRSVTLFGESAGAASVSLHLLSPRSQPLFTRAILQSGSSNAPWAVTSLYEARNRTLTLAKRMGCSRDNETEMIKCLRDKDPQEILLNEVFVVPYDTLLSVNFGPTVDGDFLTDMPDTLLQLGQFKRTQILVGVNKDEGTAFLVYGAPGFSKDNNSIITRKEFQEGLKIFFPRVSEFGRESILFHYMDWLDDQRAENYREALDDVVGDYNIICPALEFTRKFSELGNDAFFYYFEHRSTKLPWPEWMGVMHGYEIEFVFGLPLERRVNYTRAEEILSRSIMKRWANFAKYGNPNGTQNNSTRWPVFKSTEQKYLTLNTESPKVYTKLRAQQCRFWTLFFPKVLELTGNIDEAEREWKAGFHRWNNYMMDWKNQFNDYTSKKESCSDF

Each structure is given as a SMILES string.

The IC50 is the concentration that inhibits the measured activity by half. The Ki is a measure of affinity in units of concentration, obtained from inhibition or displacement. High values mean a looser hold on the target, low ones a stronger hold on the target.

In the case of `O=C(O)CN(CCN(CC(=O)O)CC(=O)O)CC(=O)O` [EDTA], the “Metal chelating (Fe^2+) IC50” value in “Ferrous ion” stood at 6.24 µg/mL.
Consider `Cc1c(C)c2c(c(C)c1O)CCC(C)(C(=O)O)O2` (stereo not drawn) [Trolox, trolox], for which, in assay [1], the “Fe^3+-TPTZ reducing (absorbance)” value is given as 1.973. Moreover, the “DMPD^•+ scavenging IC50” value in [2] was 22.35 µg/mL. Further, in “DPPH radical scavenging”, the “DPPH· scavenging IC50” value came to 8.01 µg/mL. In “Fe3+ reducing ability”, the “Fe^3+ reducing (absorbance)” value is recorded as 1.148. The “ABTS^•+ scavenging IC50” value in assay [3] came out at 4.30 µg/mL. For the same molecule, in “Cu2+ reducing ability”, the “Cu^2+ reducing (absorbance)” value is reported as 0.825 and the “Cu^2+ ions reducing ability (absorbance)” value is recorded as 0.825. For the same molecule, in “Ferrous ion”, the “Metal chelating (Fe^2+) IC50” value amounted to 8.05 µg/mL. Besides, the “O2^•− scavenging IC50” value in assay [4] came to 30.13 µg/mL.
With `CC(=O)c1c(O)c(C)c(O)c2c1OC1=CC(=O)C(C(C)=O)C(=O)C12C` (stereo not drawn) [Usnic acid], in assay [1], the “Fe^3+-TPTZ reducing (absorbance)” value is recorded as 1.293. Moreover, in assay [1] (concentration not given, 593 nm), the “FRAP effects (absorbance)” value came out at 1.293. In addition, the “DMPD^•+ scavenging IC50” value in [2] is 33.00 µg/mL. In addition, in assay [5], inhibition was half-maximal at 1.27 nM (IC50) and the affinity, expressed as Ki, was 0.239 nM. Also, in “DPPH radical scavenging”, the “DPPH· scavenging IC50” value was determined as 49.50 µg/mL. Also, the “Fe^3+ reducing (absorbance)” value in the assay “Fe3+ reducing ability” was 0.278. The “Fe^3+ reducing ability (absorbance)” value in “Fe3+ reducing ability” (concentration not given, 700 nm) came to 0.278. Moreover, the “ABTS^•+ scavenging IC50” value in assay [3] came to 10.41 µg/mL. For the same molecule, in “Cu2+ reducing ability”, the “Cu^2+ reducing (absorbance)” value turned out to be 0.277 and the “Cu^2+ ions reducing ability (absorbance)” value is 0.277. Moreover, in [6], the IC50 was determined as 3.4 nM. Further, the “Metal chelating (Fe^2+) IC50” value in the assay “Ferrous ion” stood at 18.68 µg/mL. In assay [4], the “O2^•− scavenging IC50” value turned out to be 20.38 µg/mL.
As for `Cc1c(C)c2c(c(C)c1O)CC[C@@](C)(CCC[C@H](C)CCC[C@H](C)CCCC(C)C)O2` [α-Tocopherol, α-tocopherol], the “Fe^3+-TPTZ reducing (absorbance)” value in assay [1] is given as 1.473. Moreover, the “DMPD^•+ scavenging activity” value in assay [2] is listed as “did not demonstrate scavenging activity”. Moreover, the “DPPH· scavenging IC50” value in the assay “DPPH radical scavenging” came out at 9.76 µg/mL. Moreover, the “Fe^3+ reducing (absorbance)” value in “Fe3+ reducing ability” is 0.802. For the same molecule, the “ABTS^•+ scavenging IC50” value in [3] turned out to be 5.02 µg/mL. Besides, in the assay “Cu2+ reducing ability”, the “Cu^2+ reducing (absorbance)” value came to 0.564 and the “Cu^2+ ions reducing ability (absorbance)” value came out at 0.564. Besides, the “Metal chelating (Fe^2+) IC50” value in the assay “Ferrous ion” was determined as 27.72 µg/mL. Moreover, in assay [4], the “O2^•− scavenging IC50” value was determined as 21.01 µg/mL.

(Values after paper PMC6889762 (Toxicology Reports, 2019).)
